Assays:
Type in all cases: functional
Set-up in all cases: scale not given: the % may be the effect or the level left
BV-2 [1] = assay: Inhibition of LPS-induced NO production in mouse BV2 microglia cells assessed as nitrite levels at 100 uM relative to untreated control
Procedure, shortened: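 BV-2 microglia seeded 2 × 10^5 cells/well in 24-well plates. After 24 h, fresh medium with LPS ([…]) and compound in DMSO added at the same time. After 24 h, nitrite in the medium measured by Griess reaction (sulfanilamide, naphthylethylenediamine, H3PO4) with absorbance at 540 nm. Given as % of LPS-activated cells.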

BV-2 [2] = assay: Inhibition of LPS-induced tetrahydrobiopterin production in mouse BV2 microglia cells assessed as tetrahydrobiopterin levels at 100 uM relative to untreated control
Procedure, shortened: (§1)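 BV-2 cells in 24-well plates (2 × 10^5/well) stimulated with LPS ([…]) in fresh medium together with compound in DMSO for 24 h. Medium was treated with phosphoric acid and acidic iodine (I2/KI in trichloroacetic acid) for 1 h in the dark. Oxidation stopped with ascorbic acid, then centrifuged and diluted. BH4 given as % of LPS-activated cells.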

BV-2 [3] = assay: Inhibition of LPS-induced tetrahydrobiopterin production in mouse BV2 microglia cells assessed as tetrahydrobiopterin levels at 10 uM relative to untreated control; procedure, shortened: as §1
BV-2 [4] = assay: Inhibition of LPS-induced tetrahydrobiopterin production in mouse BV2 microglia cells assessed as tetrahydrobiopterin levels at 60 uM relative to untreated control; procedure, shortened: as §1
BV-2 [5] = assay: Inhibition of LPS-induced tetrahydrobiopterin production in mouse BV2 microglia cells assessed as tetrahydrobiopterin levels at 30 uM relative to untreated control; procedure, shortened: as §1
BV-2 [6] = assay: Inhibition of LPS-induced tetrahydrobiopterin production in mouse BV2 microglia cells assessed as tetrahydrobiopterin levels at 50 uM relative to untreated control; procedure, shortened: as §1

Structure (SMILES) | Activity (BV-2 [1]) | further results
CCC1c2cc(O)c(OC)cc2CCN1C(C)=O (stereo not given) | 50% | 
CCCC1c2cc(O)c(OC)cc2CCN1C(C)=O (stereo not given) | 84% | 
COc1cc2c(cc1O)C(C1CCC1)N(C(C)=O)CC2 (stereo not given) | 69% | 
CCC(=O)N1CCc2cc(OC)c(O)cc2C1 | 36% | Activity (BV-2 [2]): 51%; Activity (BV-2 [3]): 86%; Activity (BV-2 [4]): 72%
COc1cc2c(cc1O)C(CC(C)C)N(C(C)=O)CC2 (stereo not given) | 113% | 
COc1cc2c(cc1O)C(C)N(C(C)=O)CC2 (stereo not given) | 40% | Activity (BV-2 [2]): 52%; Activity (BV-2 [3]): 99%; Activity (BV-2 [5]): 59%; Activity (BV-2 [4]): 59%
CCCN1CCc2cc(OC)c(O)cc2C1 | 82% | 
COc1cc2c(cc1O)CN(C(=O)C(C)C)CC2 | 82% | 
CCCCN1CCc2cc(OC)c(O)cc2C1 | 111% | 
COc1cc2c(cc1O)CN(C(C)=O)CC2 | 46% | Activity (BV-2 [2]): 55%; Activity (BV-2 [6]): 79%
COc1cc2c(cc1O)C(C1CC1)N(C(C)=O)CC2 (stereo not given) | 60% | 
COc1cc2c(cc1O)C(c1ccccc1)N(C(C)=O)CC2 (stereo not given) | 51% | 
COc1cc2c(cc1O)C(Cc1ccccc1)N(C(C)=O)CC2 (stereo not given) | 96% | 
COc1cc2c(cc1O)C(C(C)C)N(C(C)=O)CC2 (stereo not given) | 39% | 
CCCC(=O)N1CCc2cc(OC)c(O)cc2C1 | 74% | 
COc1cc2c(cc1O)CN(CC1CCCCC1)CC2 | 63% | 
COc1cc2c(cc1O)CN(C(=O)CC(C)C)CC2 | 90% | 
COc1cc2c(cc1O)CN(C(=O)C1CCCCC1)CC2 | 64% | Activity (BV-2 [2]): 63%; Activity (BV-2 [5]): 95%; Activity (BV-2 [4]): 71%
